17 molecules from ChEMBL document CHEMBL1123760, “Synthesis and oral antifungal activity of novel azolylpropanolones and related compounds” (1987) can be followed below.

What all share (format): functional
Assay [1] has as its system Aspergillus fumigatus. Put plainly: In vitro antifungal activity against Aspergillus fumigatus. To be noted: Aspergillus fumigatus; read-out: MIC. Put shortly:
(§1)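 Broth microdilution MIC in Sabouraud's glucose broth; final inocula 1 × 10^5 cells/mL (yeast) or 1 × 10^5 conidia/mL (mold and dermatophyte).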

For assay [2], the system named is Candida albicans. The assay can be described thus: Minimum effective concentration for inhibition of pseudomycelium formation in Candida albicans. To be noted: Candida albicans; read-out: MEC. A digest of the protocol:
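C. albicans KE-2 (clinical isolate) at a final 1 × 10^6 yeast cells/mL in EMEM with 20% calf serum; compounds diluted by the same microtiter system as for MICs. After incubation, wells were Giemsa-stained (5% in phosphate buffer) and read by microscope. MEC is the lowest concentration preventing typical pseudomycelium formation.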

For assay [3], the system named is Trichophyton benhamiae. Put plainly: In vitro antifungal activity against Trichophyton asteroides. The following applies: Trichophyton benhamiae; read-out: MIC. Put shortly:
as §1

Assay [4] relates to Mus musculus. Put plainly: Ratio of in vivo number of survivors / total infected. Also noted: reference not given here.
In assay [5] the test system is Candida albicans. Put plainly: In vitro antifungal activity against Candida albicans. The following applies: Candida albicans; read-out: MIC. A digest of the protocol:
as §1

Values after ≈ are worked out from the molar mass of the structure shown.

As usually defined, the MIC is the lowest concentration that inhibits growth of the organism. With `OC(c1ccc(Cl)cc1Cl)C(O)(Cn1ccnc1)c1ccc(Cl)cc1Cl` (stereo not given), the MIC stood at 100 µg/mL (≈ 231 µM) in assay [1], 0.1 µg/mL (≈ 0.231 µM) in assay [3] and 50 µg/mL (≈ 116 µM) in assay [5]. Moreover, the minimal effective concentration in assay [2] turned out to be 1.25 µg/mL. For the same molecule, the No. of survivors in assay [4] is reported as 3.
For `CCCCC(=O)C(O)(Cn1ccnc1)c1ccc(Cl)cc1Cl` (stereo not given), in that order: more than 100 µg/mL, 0.1 µg/mL (≈ 0.293 µM), more than 100 µg/mL, 0.04 µg/mL and 0.
For `O=C1O[C@H](c2ccc(Cl)cc2Cl)[C@@](Cn2cncn2)(c2ccc(Cl)cc2Cl)O1`, in that order: more than 100 µg/mL, 0.1 µg/mL (≈ 0.218 µM), more than 100 µg/mL, 0.16 µg/mL and 0.
For `O=C(c1ccc(Cl)cc1Cl)C(O)(Cn1ccnc1)c1ccc(Cl)cc1Cl` (stereo not given), in that order: 25 µg/mL (≈ 58.1 µM), 0.1 µg/mL (≈ 0.232 µM), 50 µg/mL (≈ 116 µM), 5 µg/mL and 1.
As to `O=C(c1ccc(Cl)cc1Cl)C(O)(Cn1cncn1)c1ccccc1Cl` (stereo not given), the MIC turned out to be 100 µg/mL (≈ 252 µM) in assay [1], 0.1 µg/mL (≈ 0.252 µM) in assay [3] and 100 µg/mL (≈ 252 µM) in assay [5]. The minimal effective concentration in assay [2] came to 0.31 µg/mL. Besides, the No. of survivors in assay [4] was determined as 7.
For `O=C(c1ccc(Cl)cc1Cl)[C@](O)(Cn1cncn1)c1ccc(Cl)cc1Cl`, the MIC in assay [1] was more than 100 µg/mL; in assay [3] it was 0.1 µg/mL (≈ 0.232 µM); in assay [5], more than 100 µg/mL. The minimal effective concentration in assay [2] came to 0.08 µg/mL. Besides, the No. of survivors in assay [4] is 8.
As to `O=C(c1ccc(Cl)cc1)C(O)(Cn1cncn1)C1CCCC1` (stereo not given), the MIC in assay [1] was determined as 50 µg/mL (≈ 156 µM); in assay [3], 0.1 µg/mL (≈ 0.313 µM); in assay [5] it was 100 µg/mL (≈ 313 µM). The minimal effective concentration in assay [2] was found to be 0.16 µg/mL. Further, the No. of survivors in assay [4] was found to be 1.
With `CC(C)(C)C(=O)C(O)(Cn1cncn1)c1ccc(Cl)cc1Cl` (stereo not given), the values for the MIC in assay [1], in assay [3] and in assay [5] were more than 100 µg/mL, 0.1 µg/mL (≈ 0.292 µM) and more than 100 µg/mL, respectively. Besides, the minimal effective concentration in assay [2] is 0.04 µg/mL. Besides, the No. of survivors in assay [4] is given as 7.
Consider `O=C(c1ccc(Cl)cc1)C(O)(Cn1cncn1)C1CCCCC1` (stereo not given), for which the MIC in assay [1] was 50 µg/mL (≈ 150 µM); in assay [3], 0.8 µg/mL (≈ 2.4 µM); in assay [5] it was more than 100 µg/mL. The minimal effective concentration in assay [2] is 0.08 µg/mL. The No. of survivors in assay [4] was determined as 0.
For `CCCC(O)(c1ccc(F)cc1)C(O)(Cn1cncn1)c1ccc(Cl)cc1` (stereo not given), in that order: more than 100 µg/mL, 0.2 µg/mL (≈ 0.513 µM), more than 100 µg/mL, 0.31 µg/mL and 7.
With `Clc1ccc([C@@]2(Cn3cncn3)OC3(CCCCC3)O[C@@H]2c2ccc(Cl)cc2Cl)cc1`, the MIC is more than 100 µg/mL in assay [1], 0.1 µg/mL (≈ 0.209 µM) in assay [3] and more than 100 µg/mL in assay [5]. Besides, the minimal effective concentration in assay [2] came out at 5 µg/mL. In addition, the No. of survivors in assay [4] came to 0.
With `CCCC(=O)C(O)(Cn1cncn1)c1ccc(Cl)cc1Cl` (stereo not given), the MIC in assay [1] is 50 µg/mL (≈ 152 µM); in assay [3], 0.1 µg/mL (≈ 0.305 µM); in assay [5] it was 50 µg/mL (≈ 152 µM). In assay [2], the minimal effective concentration amounted to 0.04 µg/mL. The No. of survivors in assay [4] came to 4.
As for `O=C(c1ccc(Cl)cc1Cl)[C@@](O)(Cn1cncn1)c1ccc(Cl)cc1Cl`, the MIC in assay [1] was more than 100 µg/mL; in assay [3] it was 0.1 µg/mL (≈ 0.232 µM); in assay [5], 50 µg/mL (≈ 116 µM). Also, in assay [2], the minimal effective concentration worked out at 1.25 µg/mL. In addition, the No. of survivors in assay [4] is on record as 1.
For `Cc1ccccc1C(=O)C(O)(Cn1cncn1)c1ccccc1C` (stereo not given), in that order: more than 100 µg/mL, 3.1 µg/mL (≈ 9.65 µM), more than 100 µg/mL, 5 µg/mL and 0.
On the same counts, the results for `OC(c1ccccc1Cl)C(O)(Cn1cncn1)c1ccccc1Cl` (stereo not given) are 6.3 µg/mL (≈ 17.3 µM), 0.1 µg/mL (≈ 0.275 µM), 100 µg/mL (≈ 275 µM), 0.08 µg/mL and 2.
For `O=C(c1ccccc1Cl)C(O)(Cn1cncn1)c1ccc(Cl)cc1Cl` (stereo not given), in that order: more than 100 µg/mL, 0.1 µg/mL (≈ 0.252 µM), more than 100 µg/mL, 0.04 µg/mL and 8.
Regarding `O=C(c1ccccc1)C(O)(Cn1ccnc1)c1ccc(Cl)cc1Cl` (stereo not given), the MIC in assay [1] was more than 100 µg/mL; in assay [3], 0.1 µg/mL (≈ 0.277 µM); in assay [5], more than 100 µg/mL. In assay [2], the minimal effective concentration turned out to be 0.63 µg/mL. Besides, in assay [4], the No. of survivors was 0.
